Measurements reported in ChEMBL document CHEMBL1156720, “Synthesis and antimicrobial activity of dermaseptin S1 analogues” (Bioorg Med Chem, 2008).
In brackets after ≈: the same amount, converted by molar mass. Several values for one entry are separate records, joined by “and”; a condition that tells them apart may be missing. Identical values can stand only once. Square brackets hold non-standard residues; d marks the D form. Peptide text beside a SMILES is read from it. 1Nal = N[C@@H](Cc1cccc2ccccc12)C(=O)O; 2Nal = N[C@@H](Cc1ccc2ccccc2c1)C(=O)O; hPhe = N[C@@H](CCc1ccccc1)C(=O)O

What was measured:
Escherichia coli [1] = assay: Antibacterial activity against Escherichia coli HB101 after 3 hrs by microdilution serial twofold assay; assay type: functional; conditions: HB101, 3 h, read-out: LD50 (the source's name)
Outline: (§1)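 Mueller Hinton Broth static cultures grown at 37 °C and diluted to 5 × 10⁵ CFU/mL. Peptides were tested by twofold serial microdilution starting from 100 μg/mL in a final volume of 200 μL, with peptide-free controls. After 3 h incubation, cultures were serially 10-fold diluted in PBS and plated on Mueller Hinton Agar. Counts were taken after 24 h at 37 °C. Value is the dose giving 50% bacterial lethality.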

[2] = Toxicity assessed as hemolytic activity in human red blood cells after 30 mins; assay type: cell-based, Erythrocyte; conditions: read-out: HD50
Outline: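 Serially diluted peptides were incubated with 10⁸ washed human RBC (100 µL) for 30 min at 37 °C with agitation. After centrifugation at 900g for 10 min, haemoglobin in the supernatant was read at 550 nm. Distilled water gave maximal lysis. HC₅₀ is the mean from at least two independent experiments run in triplicate.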

Staphylococcus aureus [3] = assay: Antibacterial activity against Staphylococcus aureus Cowan 1 NCTC 8530 after 24 hrs by microdilution serial twofold assay; assay type: functional; conditions: Cowan 1, 24 h
Outline: (§2)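 Bacteria grown in static culture at 37 °C in Mueller Hinton broth and diluted to 5 × 10⁵ CFU/mL. Peptides were tested by twofold serial microdilution starting from 100 μg/mL, with peptide-free control wells. The MIC was the lowest concentration with no rise in turbidity after overnight incubation at 37 °C. Values are means of at least two independent experiments run in duplicate.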

Leishmania major [4] = assay: Antileishmanial activity against Leishmania major MHOM/IL/67/JERICHO-2 after 24 hrs by dye exclusion method; assay type: functional
Outline: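 Promastigotes were grown at 25 °C in medium 199 with 20% heat-inactivated FCS, penicillin/streptomycin, L-glutamine, HEPES, adenine, hemin and biotin. They were resuspended at 5 × 10⁵ viable cells/mL and exposed to serial peptide dilutions at 25 °C with agitation. Viability was counted by trypan blue exclusion in a haemocytometer.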

Escherichia coli [5] = assay: Antibacterial activity against Escherichia coli HB101 after 24 hrs by microdilution serial twofold assay; assay type: functional; conditions: HB101, 24 h; outline: as §2
Leishmania major [6] = assay: Antileishmanial activity against Leishmania major MHOM/IL/67/JERICHO-2 assessed as protozoal viability after 24 hrs by dye exclusion method; assay type: functional
Outline: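 Promastigotes grown at 25 °C in supplemented medium 199 containing 20% heat-inactivated FCS, then resuspended at 5 × 10⁵ viable/mL with serially diluted peptides. After 24 h at 25 °C with agitation, viable cells were counted by haemocytometer using trypan blue exclusion. LC₅₀ is the 50% survival reduction versus an untreated culture, fitted by nonlinear regression. Run in triplicate.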

Staphylococcus aureus [7] = assay: Antibacterial activity against Staphylococcus aureus Cowan 1 NCTC 8530 after 3 hrs by microdilution serial twofold assay; assay type: functional; conditions: Cowan 1, 3 h, read-out: LD50 (the source's name); outline: as §1
Burkholderia cepacia = assay: Antibacterial activity against Burkholderia cepacia 6/06 after 24 hrs by microdilution serial twofold assay; assay type: functional; outline: as §2
Candida albicans = assay: Antifungal activity against wild type Candida albicans by broth microdilution method; assay type: functional
Outline: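 Wild-strain yeast was tested in triplicate by broth microdilution following NCCLS recommendations. The MIC was the lowest peptide concentration with no increase in turbidity after overnight incubation at 37 °C.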

Pseudomonas aeruginosa [8] = assay: Antibacterial activity against multi drug-resistant Pseudomonas aeruginosa after 24 hrs by microdilution serial twofold assay; assay type: functional
Outline: (§3)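 Mueller Hinton Broth cultures grown statically at 37 °C and diluted to 5 × 10⁵ CFU/mL. Twofold serial microdilution from 100 μg/mL peptide, final volume 200 μL, with peptide-free controls. MIC is the lowest concentration with no turbidity increase after overnight incubation at 37 °C. Means come from at least two independent experiments run in duplicate.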

Pseudomonas aeruginosa [9] = assay: Antibacterial activity against Pseudomonas aeruginosa ATCC 15442 after 24 hrs by microdilution serial twofold assay; assay type: functional; conditions: ATCC 15442, 24 h
Staphylococcus aureus [10] = assay: Antibacterial activity against Staphylococcus aureus ATCC 6538P after 24 hrs by microdilution serial twofold assay; assay type: functional
[11] = system: Stenotrophomonas maltophilia; assay: Antibacterial activity against Stenotrophomonas maltophilia FC after 24 hrs by microdilution serial twofold assay; assay type: functional; outline: as §2
Staphylococcus aureus [12] = assay: Antibacterial activity against multi drug-resistant Staphylococcus aureus after 24 hrs by microdilution serial twofold assay; assay type: functional; outline: as §3
Bacillus subtilis = assay: Antibacterial activity against Bacillus subtilis ATCC 9466 after 24 hrs by microdilution serial twofold assay; assay type: functional; conditions: ATCC 9466, 24 h

Compound | LC50 (Escherichia coli [1]) [µM] | HC50 at 0.5 h [2] [µM] | MIC (Staphylococcus aureus [3]) [µM] | MIC (Leishmania major [4]) | MIC (Escherichia coli [5]) [µM] | LC50 (Leishmania major [6]) | LC50 (Staphylococcus aureus [7]) [µM] | MIC (Burkholderia cepacia) [µM] | MIC (Candida albicans) [µM] | MIC (Pseudomonas aeruginosa [8]) [µM] | MIC (Pseudomonas aeruginosa [9]) [µM] | MIC (Staphylococcus aureus [10]) [µM] | MIC [11] [µM] | MIC (Staphylococcus aureus [12]) [µM] | MIC (Bacillus subtilis) [µM]
H-ALWKTMLKKLGTMA-NH2 | 20.5 | > 100 | > 48.8 | 100 µg/mL and 48.8 µM | 48.8 | 50 µg/mL and 24.4 µM | 28.3 |  |  |  |  |  |  |  | 
H-ALLKTMLKKLGTMAL-NH2 | 6 | > 100 | > 47.9 |  | 23.9 |  | 12 | > 48 | 12 | > 48 | > 48 | 24 | > 48 | > 48 | 24
CSCC[C@H](NC(=O)[C@@H](NC(=O)CNC(=O)[C@H](CC(C)C)NC(=O)[C@H](CCCCN)NC(=O)[C@H](CCCCN)NC(=O)[C@H](CC(C)C)NC(=O)[C@H](CCSC)NC(=O)[C@@H](NC(=O)[C@H](CCCCN)NC(=O)[C@H](Cc1cccc2ccccc12)NC(=O)[C@H](CC(C)C)NC(=O)[C@H](C)N)[C@@H](C)O)[C@@H](C)O)C(=O)N[C@@H](C)C(=O)N[C@@H](CC(C)C)C(N)=O (H-AL[1Nal]KTMLKKLGTMAL-NH2) | 0.9 | 75 | 11.5 (≈ 19.7 µg/mL) |  | 2.8 (≈ 4.8 µg/mL) |  | 2.4 | 25 (≈ 42.9 µg/mL) | 11.2 (≈ 19.2 µg/mL) | 11.2 (≈ 19.2 µg/mL) | 5.6 (≈ 9.61 µg/mL) | 2.8 (≈ 4.8 µg/mL) | 22.5 (≈ 38.6 µg/mL) | 22.5 (≈ 38.6 µg/mL) | 11.2 (≈ 19.2 µg/mL)
CSCC[C@H](NC(=O)[C@@H](NC(=O)CNC(=O)[C@H](CC(C)C)NC(=O)[C@H](CCCCN)NC(=O)[C@H](CCCCN)NC(=O)[C@H](CC(C)C)NC(=O)[C@H](CCSC)NC(=O)[C@@H](NC(=O)[C@H](CCCCN)NC(=O)[C@H](Cc1cccc2ccccc12)NC(=O)[C@H](CC(C)C)NC(=O)[C@H](C)NC(=O)[C@@H](N)CCCCN)[C@@H](C)O)[C@@H](C)O)C(=O)N[C@@H](C)C(=O)N[C@@H](CC(C)C)C(N)=O (H-KAL[1Nal]KTMLKKLGTMAL-NH2) | < 0.8 | 80 | 5.1 (≈ 9.4 µg/mL) |  | 1.2 (≈ 2.21 µg/mL) |  | 0.8 | 42 (≈ 77.4 µg/mL) | 10.5 (≈ 19.4 µg/mL) | 10.5 (≈ 19.4 µg/mL) | 2.6 (≈ 4.79 µg/mL) | 1.3 (≈ 2.4 µg/mL) | 21 (≈ 38.7 µg/mL) | 21 (≈ 38.7 µg/mL) | 5.2 (≈ 9.59 µg/mL)
H-ALWKTMLKKLGTMALHAGKAALGAAADTI-NH2 | 2.2 | > 100 | 2.7 | 25 µg/mL and 6.1 µM | 2.7 | 9.6 µg/mL and 2.3 µM | < 1.5 |  |  |  |  |  |  |  | 
H-ALWKTMLKKLGT-NH2 | 54 | > 100 | > 54 | 100 µg/mL and 54.2 µM | > 54 | 50 µg/mL and 27.1 µM | 54 |  |  |  |  |  |  |  | 
H-ALHKTMLKKLGTMAL-NH2 | > 44.9 | > 100 | > 44.9 |  | > 44.9 |  | > 44.9 | > 45 | > 45 | > 45 | > 45 | > 45 | > 45 | > 45 | > 45
CSCC[C@H](NC(=O)[C@@H](NC(=O)CNC(=O)[C@H](CC(C)C)NC(=O)[C@H](CCCCN)NC(=O)[C@H](CCCCN)NC(=O)[C@H](CC(C)C)NC(=O)[C@H](CCSC)NC(=O)[C@@H](NC(=O)[C@H](CCCCN)NC(=O)[C@H](CCc1ccccc1)NC(=O)[C@H](CC(C)C)NC(=O)[C@H](C)N)[C@@H](C)O)[C@@H](C)O)C(=O)N[C@@H](C)C(=O)N[C@@H](CC(C)C)C(N)=O (H-AL[hPhe]KTMLKKLGTMAL-NH2) | 3 | > 100 | 46.8 (≈ 78.6 µg/mL) |  | 11.7 (≈ 19.6 µg/mL) |  | 9.3 | 23 (≈ 38.6 µg/mL) | 5.8 (≈ 9.74 µg/mL) | 46 (≈ 77.2 µg/mL) | > 46 | 5.8 (≈ 9.74 µg/mL) | 23 (≈ 38.6 µg/mL) | > 46 | 23 (≈ 38.6 µg/mL)
H-KALWKTMLKKLGTMAL-NH2 | < 0.8 | > 100 | 20.8 |  | 2.6 |  | 2.7 | 42 | 10.1 | 21 | 5.2 | 2.6 | 21 | > 42 | 21
H-ALFKTMLKKLGTMAL-NH2 | 4.5 | > 100 | > 47.1 |  | 23.5 |  | 16.7 | > 46 | 5.8 | > 46 | > 46 | 23 | > 46 | > 46 | 23
CSCC[C@H](NC(=O)[C@@H](NC(=O)CNC(=O)[C@H](CC(C)C)NC(=O)[C@H](CCCCN)NC(=O)[C@H](CCCCN)NC(=O)[C@H](CC(C)C)NC(=O)[C@H](CCSC)NC(=O)[C@@H](NC(=O)[C@H](CCCCN)NC(=O)[C@H](Cc1ccc2ccccc2c1)NC(=O)[C@H](CC(C)C)NC(=O)[C@H](C)N)[C@@H](C)O)[C@@H](C)O)C(=O)N[C@@H](C)C(=O)N[C@@H](CC(C)C)C(N)=O (H-AL[2Nal]KTMLKKLGTMAL-NH2) | 0.9 | > 100 | 11.5 (≈ 19.7 µg/mL) |  | 2.8 (≈ 4.8 µg/mL) |  | 2.5 | 25 (≈ 42.9 µg/mL) | 11.2 (≈ 19.2 µg/mL) | 11.2 (≈ 19.2 µg/mL) | 5.6 (≈ 9.61 µg/mL) | 2.8 (≈ 4.8 µg/mL) | 25 (≈ 42.9 µg/mL) | > 25 | 5.6 (≈ 9.61 µg/mL)
H-ALWKTMLKKLGTMAL-NH2 | 1.4 | > 100 | 11.5 | 50 µg/mL and 22.8 µM | 2.9 | 19 µg/mL and 8.7 µM | 2.7 | 23.7 | 23.7 | > 47 | > 47 | 5.7 | > 45 | > 47 | 5.7
H-ALWKTMLKKLGTMALHAGK-NH2 | < 1.8 | > 100 | 35.9 | 50 µg/mL and 17.9 µM | 3.6 | 22 µg/mL and 7.9 µM | 10.7 |  |  |  |  |  |  |  | 
H-ALYKTMLKKLGTMAL-NH2 | > 46.7 | > 100 | > 46.7 |  | > 46.7 |  | > 46.7 | > 45 | > 45 | > 45 | > 45 | > 45 | > 45 | > 45 | > 45
H-ALWKTMLKKLGTM-NH2 | 22.7 | > 100 | > 50.6 | 100 µg/mL and 50.6 µM | 50.6 | 50 µg/mL and 25.3 µM | 50.6 |  |  |  |  |  |  |  | 
